Publication PMC5668626 (Biochemistry and Biophysics Reports, 2015)

How the values were obtained:
[1] = molecular target: Plasmodium falciparum P2 (recombinant) (Plasmodium falciparum); assay: SEC
[2] = molecular target: T1, PfP2-tetramer (Plasmodium falciparum P2, recombinant) (Plasmodium falciparum, UniProt O00806); assay: isothermal titration calorimetry; format: binding
T1 sequence (O00806 1-112): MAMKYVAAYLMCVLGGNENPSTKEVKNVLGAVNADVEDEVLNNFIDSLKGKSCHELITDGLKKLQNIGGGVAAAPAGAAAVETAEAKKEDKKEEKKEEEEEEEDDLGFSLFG
In short: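 Recombinant PfP2 tetramer (0.075 mM) in the sample cell, with buffer in the reference cell, at pH 7.4 and 25 °C. The hydrophobic dye ligand (15 mM, syringe) was added in 50 injections of 5 μl, each lasting 10 s and spaced 4 min apart, with stirring. Titration heats were fitted to a binding model for K, ΔH, ΔS and n.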

Kd [2] [µM] | Compound | stoichiometry N [1]
– | Plasmodium falciparum P2 (recombinant) (natural protein) | 4
102 | O=S(=O)(O)c1cccc2cccc(Nc3ccccc3)c12 [ANS] | –
